Data: ChEMBL document CHEMBL1649330, “Multicenter study for defining the breakpoint for rifampin resistance in Neisseria meningitidis by rpoB sequencing” (2010)
Values after ≈ are worked out from the molar mass of the structure shown.

Legend:
Format in all cases: functional
Neisseria meningitidis [1] = assay: Antimicrobial activity against Neisseria meningitidis harboring rpoB12 H552L mutant allele by Etest
In short: (§1)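 Rifampin MIC by Etest on meningococcal clinical isolates collected by the participating national laboratories, with MIC read in mg/liter. The rpoB gene of each isolate was sequenced and assigned to an allele. Isolates were serogrouped by agglutination with serogroup-specific antisera.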

Neisseria meningitidis [2] = assay: Antimicrobial activity against Neisseria meningitidis harboring rpoB37 G560S mutant allele by Etest; in short: as §1
Neisseria meningitidis [3] = assay: Antimicrobial activity against Neisseria meningitidis harboring rpoB39 D542V mutant allele by Etest; in short: as §1
Neisseria meningitidis [4] = assay: Antimicrobial activity against Neisseria meningitidis harboring rpoB14 S548F mutant allele by Etest; in short: as §1
Neisseria meningitidis [5] = assay: Antimicrobial activity against Neisseria meningitidis expressing wild type rpoB31 allele by Etest
In short: (§2)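 Rifampin MIC by Etest on meningococcal isolates from participating national laboratories, with rpoB sequenced for each isolate. Values are geometric means of MICs over all isolates carrying a given allele that lacks alterations at S548, H552 and S557 and lacks D542V. Only alleles represented by at least five isolates were reported.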

Neisseria meningitidis [6] = assay: Antimicrobial activity against Neisseria meningitidis harboring rpoB36 H552N mutant allele by Etest; in short: as §1
Neisseria meningitidis [7] = assay: Antimicrobial activity against Neisseria meningitidis harboring rpoB23 S548F mutant allele by Etest; in short: as §1
Neisseria meningitidis [8] = assay: Antimicrobial activity against Neisseria meningitidis harboring rpoB45 D542V mutant allele by Etest; in short: as §1
Neisseria meningitidis [9] = assay: Antimicrobial activity against Neisseria meningitidis expressing wild type rpoB2 allele by Etest; in short: as §2
Neisseria meningitidis [10] = assay: Antimicrobial activity against Neisseria meningitidis harboring rpoB53 G560S mutant allele by Etest; in short: as §1
Neisseria meningitidis [11] = assay: Antimicrobial activity against Neisseria meningitidis expressing wild type rpoB18 allele by Etest; in short: as §2
Neisseria meningitidis [12] = assay: Antimicrobial activity against Neisseria meningitidis expressing wild type rpoB9 allele by Etest; in short: as §2
Neisseria meningitidis [13] = assay: Antimicrobial activity against Neisseria meningitidis harboring rpoB50 S557F mutant allele by Etest; in short: as §1
Neisseria meningitidis [14] = assay: Antimicrobial activity against Neisseria meningitidis harboring rpoB13 H552Y mutant allele by Etest; in short: as §1
Neisseria meningitidis [15] = assay: Antimicrobial activity against Neisseria meningitidis expressing wild type rpoB1 allele by Etest; in short: as §2
Neisseria meningitidis [16] = assay: Antimicrobial activity against Neisseria meningitidis expressing wild type rpoB28 allele by Etest; in short: as §2
Neisseria meningitidis [17] = assay: Antimicrobial activity against Neisseria meningitidis harboring rpoB15 H552N mutant allele by Etest; in short: as §1
Neisseria meningitidis [18] = assay: Antimicrobial activity against Neisseria meningitidis expressing wild type rpoB27 allele by Etest; in short: as §2
Neisseria meningitidis [19] = assay: Antimicrobial activity against Neisseria meningitidis expressing wild type rpoB5 allele by Etest; in short: as §2
Neisseria meningitidis [20] = assay: Antimicrobial activity against Neisseria meningitidis expressing wild type rpoB40 allele by Etest; in short: as §2
Neisseria meningitidis [21] = assay: Antimicrobial activity against Neisseria meningitidis harboring rpoB19 S557F mutant allele by Etest; in short: as §1
Neisseria meningitidis [22] = assay: Antimicrobial activity against Neisseria meningitidis harboring rpoB44 H552Y mutant allele by Etest; in short: as §1
Neisseria meningitidis [23] = assay: Antimicrobial activity against Neisseria meningitidis expressing wild type rpoB34 allele by Etest; in short: as §2
Neisseria meningitidis [24] = assay: Antimicrobial activity against Neisseria meningitidis harboring rpoB17 H552Y mutant allele by Etest; in short: as §1
Neisseria meningitidis [25] = assay: Antimicrobial activity against Neisseria meningitidis harboring rpoB57 D542N mutant allele by Etest; in short: as §1
Neisseria meningitidis [26] = assay: Antimicrobial activity against Neisseria meningitidis harboring rpoB11 H552N mutant allele by Etest; in short: as §1
Neisseria meningitidis [27] = assay: Antimicrobial activity against Neisseria meningitidis expressing wild type rpoB4 allele by Etest; in short: as §2
Neisseria meningitidis [28] = assay: Antimicrobial activity against Neisseria meningitidis harboring rpoB46 H552N mutant allele by Etest; in short: as §1
Neisseria meningitidis [29] = assay: Antimicrobial activity against Neisseria meningitidis harboring rpoB20 H552Y mutant allele by Etest; in short: as §1
Neisseria meningitidis [30] = assay: Antimicrobial activity against Neisseria meningitidis harboring rpoB32 H552Y mutant allele by Etest; in short: as §1
Neisseria meningitidis [31] = assay: Antimicrobial activity against Neisseria meningitidis harboring rpoB10 H552R mutant allele by Etest; in short: as §1
Neisseria meningitidis [32] = assay: Antimicrobial activity against Neisseria meningitidis harboring rpoB16 H552Y mutant allele by Etest; in short: as §1
Neisseria meningitidis [33] = assay: Antimicrobial activity against Neisseria meningitidis harboring rpoB26 D542N and S557F mutant allele by Etest; in short: as §1
Neisseria meningitidis [34] = assay: Antimicrobial activity against Neisseria meningitidis harboring rpoB51 H552Y mutant allele by Etest; in short: as §1

CO[C@H]1/C=C/O[C@@]2(C)Oc3c(C)c(O)c4c(O)c(c(/C=N/N5CCN(C)CC5)c(O)c4c3C2=O)NC(=O)/C(C)=C\C=C\[C@H](C)[C@H](O)[C@@H](C)[C@@H](O)[C@@H](C)[C@H](OC(C)=O)[C@@H]1C [RIFAMPIN]
MIC (Neisseria meningitidis [1]): > 32 µg/mL | MIC (Neisseria meningitidis [2]): 8 µg/mL (≈ 9.72 µM) | MIC (Neisseria meningitidis [3]): > 32 µg/mL | MIC (Neisseria meningitidis [4]): > 32 µg/mL | MIC (Neisseria meningitidis [5]): 0.015 µg/mL (≈ 0.0182 µM) | MIC (Neisseria meningitidis [6]): 8 µg/mL (≈ 9.72 µM) | MIC (Neisseria meningitidis [7]): > 32 µg/mL | MIC (Neisseria meningitidis [8]): 256 µg/mL (≈ 311 µM) | MIC (Neisseria meningitidis [9]): 0.057 µg/mL (≈ 0.0693 µM) | MIC (Neisseria meningitidis [10]): 0.125 µg/mL (≈ 0.152 µM) | MIC (Neisseria meningitidis [11]): 0.024 µg/mL (≈ 0.0292 µM) | MIC (Neisseria meningitidis [12]): 0.065 µg/mL (≈ 0.079 µM) | MIC (Neisseria meningitidis [13]): > 32 µg/mL | MIC (Neisseria meningitidis [14]): > 32 µg/mL | MIC (Neisseria meningitidis [15]): 0.225 µg/mL (≈ 0.273 µM) | MIC (Neisseria meningitidis [16]): 0.025 µg/mL (≈ 0.0304 µM) | MIC (Neisseria meningitidis [17]): > 32 µg/mL | MIC (Neisseria meningitidis [18]): 0.15 µg/mL (≈ 0.182 µM) | MIC (Neisseria meningitidis [19]): 0.061 µg/mL (≈ 0.0741 µM) | MIC (Neisseria meningitidis [20]): 0.034 µg/mL (≈ 0.0413 µM) | MIC (Neisseria meningitidis [21]): > 32 µg/mL | MIC (Neisseria meningitidis [22]): 256 µg/mL (≈ 311 µM) | MIC (Neisseria meningitidis [23]): 0.029 µg/mL (≈ 0.0352 µM) | MIC (Neisseria meningitidis [24]): > 32 µg/mL | MIC (Neisseria meningitidis [25]): 0.125 µg/mL (≈ 0.152 µM) | MIC (Neisseria meningitidis [26]): > 32 µg/mL | MIC (Neisseria meningitidis [27]): 0.089 µg/mL (≈ 0.108 µM) | MIC (Neisseria meningitidis [28]): 256 µg/mL (≈ 311 µM) | MIC (Neisseria meningitidis [29]): > 32 µg/mL | MIC (Neisseria meningitidis [30]): > 32 µg/mL | MIC (Neisseria meningitidis [31]): > 32 µg/mL | MIC (Neisseria meningitidis [32]): > 32 µg/mL | MIC (Neisseria meningitidis [33]): > 32 µg/mL | MIC (Neisseria meningitidis [34]): > 32 µg/mL
